In ChEMBL document CHEMBL1158336, “Synthesis, antitubercular activity and docking study of novel cyclic azole substituted diphenyl ether derivatives” (2009):
In brackets after ≈: the same amount, converted by molar mass.

Test system: Mycobacterium tuberculosis
Test: Antimycobacterial activity against Mycobacterium tuberculosis H37Rv at 1 ug/ml after 6 weeks
Format: functional
Procedure, shortened: (§1)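 Lowenstein–Jensen slope method. Compounds dissolved in DMSO, diluted in DMSO, and an aliquot mixed into L.J. medium at 0.8 mL per 7.2 mL. Slopes set and sterilised at 75–80 °C for 3 days. M. tuberculosis H37Rv suspended with glass beads in sterile water and inoculated by 3 mm nichrome loop. DMSO-only and compound-free media served as controls.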

| SMILES | Activity [%] |
| --- | --- |
| c1ccc(Oc2cccc(-c3nc(-c4ccccc4)co3)c2)cc1 | 100 |
| COc1ccc(-c2coc(-c3cccc(Oc4ccccc4)c3)n2)cc1 | 100 |
| S=c1[nH]nc(-c2ccc(Oc3ccccc3)cc2)o1 | 100 |
| Clc1ccc(-c2coc(-c3cccc(Oc4ccccc4)c3)n2)cc1 | 100 |
| O=C(c1ccccc1)N1N=C(c2ccccn2)CC1c1ccc(Oc2ccccc2)cc1 (centres undefined) | 100 |
| S=c1[nH]nc(-c2ccc(Oc3ccccc3)cc2)n1-c1ccccc1 | 100 |
| S=c1[nH]nc(-c2cccc(Oc3ccccc3)c2)n1-c1ccccc1 | 100 |
| S=c1[nH]nc(-c2cccc(Oc3ccccc3)c2)o1 | 100 |
| S=c1[nH]nc(-c2ccccc2Oc2ccccc2)n1-c1ccccc1 | 100 |
| Oc1cc(Cl)ccc1Oc1ccc(Cl)cc1Cl [TRICLOSAN] | 100 |
| S=c1[nH]nc(-c2ccccc2Oc2ccccc2)o1 | 100 |

Test system: Mycobacterium tuberculosis
Test: Antimycobacterial activity against Mycobacterium tuberculosis H37Rv after 6 weeks
Format: functional
Procedure, shortened: as §1

| SMILES | MIC [mg/L] |
| --- | --- |
| NNC(=O)c1ccncc1 [ISONIAZID] | 0.01 (≈ 0.0729 µM) |
| CO[C@H]1/C=C/O[C@@]2(C)Oc3c(C)c(O)c4c(O)c(c(/C=N/N5CCN(C)CC5)c(O)c4c3C2=O)NC(=O)/C(C)=C\C=C\[C@H](C)[C@H](O)[C@@H](C)[C@@H](O)[C@@H](C)[C@H](OC(C)=O)[C@@H]1C [RIFAMPIN] | 0.06 (≈ 0.0729 µM) |
| Oc1cc(Cl)ccc1Oc1ccc(Cl)cc1Cl [TRICLOSAN] | 5 (≈ 17.3 µM) |
